Reference: ChEMBL document CHEMBL3259682, “Synthesis, β-haematin inhibition, and in vitro antimalarial testing of isocryptolepine analogues: SAR study of indolo[3,2-c]quinolines with various substituents at C2, C6, and N11” (Bioorg Med Chem, 2014)
pIC50: −log10 of the molar value.

Legend:
[1] = Binding affinity to haematin assessed as inhibition of beta-haematin formation after 5 to 6 hrs by pyridine-ferrichrome-based method
Method in brief: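 Detergent (NP-40) mediated β-haematin formation assay, run manually. Compounds came from 20, 2 and 0.4 mM DMSO stocks, tested at 0–1000 µM final. Haematin was 100 µM final in 0.5 M acetate buffer, pH 4.8. Incubation was 5–6 h at 37 °C. Read-out used the pyridine-ferrichrome method with UV–vis absorbance. IC₅₀ came from sigmoidal dose–response fits.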

[2] = Resistance index, ratio of IC50 for chloroquine/pyrimethamine-resistant Plasmodium falciparum K1 to IC50 for erythrocytic stage of chloroquine-sensitive Plasmodium falciparum NF54; assay type: functional
Method in brief: (§1)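 Chloroquine/pyrimethamine-resistant K1 and drug-susceptible NF54 P. falciparum were grown in hypoxanthine-free RPMI 1640 with HEPES, NaHCO₃, neomycin and Albumax, in human A⁺ erythrocytes at 2.5% haematocrit and 0.3% parasitaemia. DMSO stocks were 10 mg/mL, tested in eleven 3-fold dilutions under 4% CO₂/3% O₂/93% N₂. ³H-hypoxanthine was added at 48 h, then 24 h more before filter harvest. IC₅₀ is the mean of two assays; RI = K1/NF54 IC₅₀.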

Plasmodium falciparum [3] = experiment: Antimalarial activity against erythrocytic stage of chloroquine/pyrimethamine-resistant Plasmodium falciparum K1 after 48 hrs by [3H]-hypoxanthine incorporation assay; assay type: functional, organism-based; method in brief: as §1
Plasmodium falciparum [4] = experiment: Antimalarial activity against erythrocytic stage of chloroquine-sensitive Plasmodium falciparum NF54 after 48 hrs by [3H]-hypoxanthine incorporation assay; assay type: functional, organism-based
Method in brief: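 ³H-hypoxanthine incorporation against P. falciparum NF54. DMSO stocks at 10 mg/mL were added to cultures in hypoxanthine-free RPMI 1640 with HEPES, NaHCO₃, neomycin and Albumax, using human A⁺ red cells at 2.5% haematocrit and 0.3% parasitaemia. Eleven 3-fold serial dilutions were tested. Incubation was under 4% CO₂/3% O₂/93% N₂. ³H-hypoxanthine was added after 48 h, followed by a further 24 h. Cells were harvested onto glass-fibre filters. IC₅₀ is the mean of two independent assays.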

L6 = experiment: Cytotoxicity against rat L6 cells after 70 hrs by Alamar Blue assay; assay type: functional, cell-based; settings: L6, 70 h
Method in brief: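 Rat skeletal myoblast L6 cells, 4000 per well, in RPMI 1640 with 1% L-glutamine and 10% fetal bovine serum. Eleven 3-fold serial drug dilutions were tested. Alamar Blue was added for a final 2 h. Fluorescence was read at excitation 536 nm and emission 588 nm. IC₅₀ is the mean of two independent assays.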

[5] = Selectivity index, ratio of IC50 for rat L6 cells to IC50 for chloroquine/pyrimethamine-resistant Plasmodium falciparum K1; assay type: toxicity, cell-based; settings: read-out: Ratio IC50
[6] = Selectivity index, ratio of IC50 for rat L6 cells to IC50 for erythrocytic stage of chloroquine-sensitive Plasmodium falciparum NF54; assay type: toxicity, cell-based; settings: read-out: Ratio IC50
Method in brief: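 Selectivity index is the L6 cytotoxicity IC₅₀ divided by the NF54 antiplasmodial IC₅₀. Each IC₅₀ is the mean of two independent assays.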

Plasmodium berghei [7] = experiment: Antimalarial activity against Plasmodium berghei infected in Swiss mouse assessed as survival at 50 mg/kg, ip qd administered for 4 days measured on day 4 post last dose; assay type: functional; settings: route intraperitoneal
Plasmodium berghei [8] = experiment: Antimalarial activity against Plasmodium berghei infected in Swiss mouse assessed as reduction in parasitemia at 50 mg/kg, ip qd administered for 4 days measured on day 4 post last dose by FACS analysis relative to control; assay type: functional; parameters: scale not given: the % may be the effect or the level left; settings: route intraperitoneal
Method in brief: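 Plasmodium berghei-infected mice, standard '4 Day Test'. Parasitaemia measured by FACS. Activity is the difference between mean percent parasitaemia of control (n = 5 mice) and treated groups, expressed as a percentage of control.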

Row | SMILES | pIC50 [1] | Ratio IC50 [2] | pIC50 (Plasmodium falciparum [3]) | pIC50 (Plasmodium falciparum [4]) | pIC50 (L6) | selectivity ratio [5] | selectivity ratio [6] | Survival (Plasmodium berghei [7]) [days] | Activity (Plasmodium berghei [8]) [%]
1 | COc1ccc2nc(NCCCNC(=O)Nc3ccccc3)c3c4ccccc4[nH]c3c2c1 | 4.83 | 1.1 | 7.71 | 7.77 | 5.82 | 77.4 | 88.8 |  | 
2 | CN(C)CCCNc1nc2ccccc2c2[nH]c3ccccc3c12 | 4.08 | 2.66 | 7.60 | 8.03 | 6.22 | 24.1 | 64.3 |  | 
3 | NCCCCCCNc1nc2ccccc2c2[nH]c3ccccc3c12 | 4.30 | 6 | 7.04 | 7.82 | 5.93 | 13.1 | 78.8 |  | 
4 | CC(C)(CNC(=O)Nc1ccccc1)CNc1nc2ccc(Cl)cc2c2[nH]c3ccccc3c12 | 4.93 | 1.6 | 7.77 | 7.97 | 5.40 | 236 | 378 | 4 | 38
5 | CC(CN)CNc1nc2ccc(Cl)cc2c2[nH]c3ccccc3c12 (stereo unspecified) | 4.90 | 2 | 7.23 | 7.53 | 5.72 | 32.5 | 65 |  | 
6 | CC(C)(CN)CNc1nc2ccc(Cl)cc2c2[nH]c3ccccc3c12 | 4.68 | 2 | 7.29 | 7.59 | 5.74 | 36.1 | 72.1 |  | 
7 | Cn1c2ccccc2c2c(NCCCN)nc3ccccc3c21 | 4.62 | 1.2 | 7.07 | 7.14 | 6.55 | 3.3 | 3.9 |  | 
8 | S=C(NCCCNc1nc2ccccc2c2[nH]c3ccccc3c12)Nc1ccccc1 | 4.73 | 2.1 | 7.31 | 7.63 | 6.60 | 5.1 | 10.6 |  | 
9 | O=C(NCCCNc1nc2ccc(Br)cc2c2[nH]c3ccccc3c12)Nc1ccccc1 | 4.86 | 1.6 | 7.43 | 7.65 | 5.89 | 34.7 | 56.9 |  | 
10 | NCCCNc1nc2ccccc2c2[nH]c3ccccc3c12 | 3.93 | 6 | 7.08 | 7.86 | 6.20 | 7.6 | 45.8 |  | 
11 | NCCCCCNc1nc2ccccc2c2[nH]c3ccccc3c12 | 4.09 | 2 | 7.60 | 7.90 | 6.09 | 32.5 | 64.8 |  | 
12 | NCCCNc1nc2ccc(Cl)cc2c2[nH]c3ccccc3c12 | 4.91 | 10.9 | 7.17 | 8.21 | 5.95 | 16.6 | 181 |  | 
